According to ChEMBL document CHEMBL1129499, “Azole endothelin antagonists. 3. Using delta log P as a tool to improve absorption” (J Med Chem, 1996):
pIC50: −log10 of the molar value.

Assays:
[1] = Partition coefficient by standard shake-flask techniquesat 37 C, using octanol and cyclohexane; format: physicochemical
Method in brief: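 Shake-flask partitioning at 37 °C. About 1 mg of compound dissolved in 4.5 mL 0.05 M PIPES, pH 6.5. Aqueous aliquot shaken 2 h with an equal volume of octanol (H-bonding) or cyclohexane (non-H-bonding), then centrifuged. Both phases assayed by HPLC. Delta log P is derived from the octanol and cyclohexane log D values. Mean of at least two determinations.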

[2] = biological target: T1, Endothelin receptor type B (Homo sapiens, UniProt P24530); assay: Inhibitory activity was evaluated against human Endothelin B receptor
T1 sequence (P24530 whole entry): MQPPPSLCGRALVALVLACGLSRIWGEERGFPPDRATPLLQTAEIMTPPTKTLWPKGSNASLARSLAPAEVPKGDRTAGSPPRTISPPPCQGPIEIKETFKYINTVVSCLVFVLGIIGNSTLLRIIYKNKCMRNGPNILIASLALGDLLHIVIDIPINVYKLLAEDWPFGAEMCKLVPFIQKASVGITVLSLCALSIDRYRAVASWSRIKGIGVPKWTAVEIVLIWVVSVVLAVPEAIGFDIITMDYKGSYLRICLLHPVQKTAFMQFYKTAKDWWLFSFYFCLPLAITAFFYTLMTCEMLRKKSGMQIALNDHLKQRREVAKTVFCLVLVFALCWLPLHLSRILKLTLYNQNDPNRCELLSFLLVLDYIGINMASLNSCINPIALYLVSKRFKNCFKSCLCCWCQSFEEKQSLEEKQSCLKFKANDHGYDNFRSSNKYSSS
Method in brief: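 Human ETA or ETB receptors expressed in CHO cells. Binding inhibition tested at 11 concentrations from 10⁻¹⁰ to 10⁻⁵ M, in duplicate. IC50 is the mean of at least 2 measurements (n = 2).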

[3] = biological target: T2, Endothelin-1 receptor (Homo sapiens, UniProt P25101); assay: Inhibitory activity was evaluated against human Endothelin A receptor
T2 sequence (P25101 whole entry): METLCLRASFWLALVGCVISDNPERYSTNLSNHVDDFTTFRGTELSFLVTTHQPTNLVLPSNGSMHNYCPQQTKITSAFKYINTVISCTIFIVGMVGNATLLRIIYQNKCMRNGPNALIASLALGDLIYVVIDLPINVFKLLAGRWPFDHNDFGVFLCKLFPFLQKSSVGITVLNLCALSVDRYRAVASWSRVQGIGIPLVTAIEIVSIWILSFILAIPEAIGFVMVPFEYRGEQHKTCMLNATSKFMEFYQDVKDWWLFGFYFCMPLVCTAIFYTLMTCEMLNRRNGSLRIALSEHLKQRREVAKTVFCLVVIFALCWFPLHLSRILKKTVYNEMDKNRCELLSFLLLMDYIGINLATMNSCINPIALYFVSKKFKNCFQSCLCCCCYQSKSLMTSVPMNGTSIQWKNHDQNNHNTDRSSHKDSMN
Method in brief: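 Human ETA or ETB receptors expressed in CHO cells. Binding inhibition tested at 11 concentrations from 10⁻¹⁰ to 10⁻⁵ M, in duplicate.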

[4] = Total absorption was estimated by area under curve (AUC) after intraduodenal administration in rat; parameters: concentration or dose not given beside the values; details: in vivo, id
[5] = logD (pH 6.5); details: buffer
[6] = Oral bioavailability of compound at a dose of 10 mg/kg was determined in rat; format: ADME, organism-based; details: in vivo
Method in brief: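 Male Sprague-Dawley rats, n = 4 per group. 10 mg/kg given by gavage or as a slow iv bolus into the jugular vein, 10 mg/mL in ethanol–propylene glycol–D5W (20:30:50) with 1 equiv NaOH. Tail-vein plasma sampled up to 12 h and assayed by HPLC after extraction. F is the dose-corrected ratio of oral to iv AUC0–∞.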

| SMILES | delta Log P [1] | pIC50 [2] | pIC50 [3] | AUC [4] | logD [5] | bioavailability [6] |
| --- | --- | --- | --- | --- | --- | --- |
| COc1cccc(Oc2c(NS(=O)(=O)c3ccc(C(C)(C)C)cc3)ncnc2OCCO)c1 | 2.37 |  |  |  | 1.98 |  |
| Cn1c(=O)c2[nH]cnc2n(C)c1=O.O [THEOPHYLLINE] | 1.53 |  |  |  | -0.12 |  |
| Cc1oc([C@@H](Cc2cn(C)c3ccccc23)NC(=O)[C@@H](CC(=O)NC2CCCCC2)CC(C)C)nc1C(=O)O | 3.82 | < 4.00 | 6.51 | 292 ng·h/mL |  |  |
| CCCN(Cc1ccc(-c2ccccc2-c2nnn[nH]2)cc1)c1ncccc1C(=O)O | 2.45 |  |  |  | -0.85 |  |
| Cc1oc([C@@H](Cc2cn(C)c3ccccc23)NC(=O)[C@H](CC(C)C)NC(=O)NC2CCCCC2)nc1C(=O)O | > 6.1 | < 4.00 | 6.66 | 193 ng·h/mL |  |  |
| Cc1oc([C@@H](Cc2cn(C)c3ccccc23)NC(=O)[C@H](CC(C)C)NC(=O)CC2CCCCC2)nc1C(=O)O | 3.78 | < 4.00 |  |  |  |  |
| Cc1oc([C@@H](Cc2cn(C)c3ccccc23)NC(=O)[C@H](CC(C)C)NC(=O)N(C)C2CCCCC2)nc1C(=O)O | 4.05 | < 4.00 | 7.60 | 833 ng·h/mL |  |  |
| Cc1[nH]c([C@@H](Cc2cn(C)c3ccccc23)NC(=O)[C@@H](CC(=O)NC2CCCCC2)CC(C)C)nc1C(=O)O | > 6.2 | < 4.00 | 7.54 | 81.7 ng·h/mL |  |  |

Second part, the molecule after the results:

| delta Log P [1] | pIC50 [2] | pIC50 [3] | AUC [4] | logD [5] | bioavailability [6] | SMILES |
| --- | --- | --- | --- | --- | --- | --- |
| 5.92 | 4.47 | 7.96 | 4.33 ng·h/mL |  |  | Cc1[nH]c([C@@H](Cc2cn(C)c3ccccc23)NC(=O)[C@H](CC(C)C)NC(=O)NC2CCCCC2)nc1C(=O)O |
| 5.4 | 4.70 | 8.74 | 103 ng·h/mL |  |  | Cc1[nH]c([C@@H](Cc2cn(C)c3ccccc23)NC(=O)[C@H](CC(C)C)NC(=O)N(C)C2CCCCC2)nc1C(=O)O |
| 4.59 | < 4.00 | 6.35 | 983 ng·h/mL |  |  | Cc1oc([C@@H](Cc2cn(C)c3ccccc23)NC(=O)[C@H](CC(C)C)N(C)C(=O)NC2CCCCC2)nc1C(=O)O |
| 3.82 | 4.05 | 8.34 | 1840 ng·h/mL |  | 13.5% | Cc1oc([C@@H](Cc2cn(C)c3ccccc23)NC(=O)[C@H](CC(C)C)OC(=O)N(C)C2CCCCC2)nc1C(=O)O |
| 5.66 | < 4.05 | 6.33 |  |  |  | Cc1[nH]c([C@@H](Cc2cn(C)c3ccccc23)NC(=O)[C@H](CC(C)C)NC(=O)CC2CCCCC2)nc1C(=O)O |
| 3.71 | 4.10 | 7.77 | 1760 ng·h/mL |  |  | Cc1oc([C@@H](Cc2cn(C)c3ccccc23)NC(=O)[C@H](CC(C)C)OC(=O)OC2CCCCC2)nc1C(=O)O |
| 4.04 | 4.32 | 7.68 | 815 ng·h/mL |  |  | Cc1oc([C@@H](Cc2cn(C)c3ccccc23)NC(=O)[C@H](CC(C)C)OC(=O)NC2CCCCC2)nc1C(=O)O |
| > 6.2 | < 4.00 | 7.12 | 168 ng·h/mL |  |  | Cc1[nH]c([C@@H](Cc2cn(C)c3ccccc23)NC(=O)[C@H](CC(C)C)NC(=O)OC2CCCCC2)nc1C(=O)O |
| > 6 | < 4.00 | 7.66 | 247 ng·h/mL |  |  | Cc1[nH]c([C@@H](Cc2cn(C)c3ccccc23)NC(=O)[C@H](CC(C)C)N(C)C(=O)NC2CCCCC2)nc1C(=O)O |
| 4.66 | < 4.00 | 7.39 | 1360 ng·h/mL |  |  | Cc1oc([C@@H](Cc2cn(C)c3ccccc23)NC(=O)[C@H](CC(C)C)NC(=O)OC2CCCCC2)nc1C(=O)O |
| > 6.1 | 4.27 | 8.03 | 347 ng·h/mL |  |  | Cc1[nH]c([C@@H](Cc2cn(C)c3ccccc23)NC(=O)[C@H](CC(C)C)OC(=O)NC2CCCCC2)nc1C(=O)O |
